Experimental findings from the EternaBench riboswitch data are described below.

The subject of the data set is MS2 coat protein. Briefly: apparent Kd, MS2 coat protein; higher = weaker binding; RNA-MaP array; FMN 200 µM where present. A digest of the protocol: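 Green signal from SNAP-549-labelled MS2 coat protein was normalised to red-channel RNA signal and to the median Fmax of control clusters. The protein was titrated from 0.7 or 1.5 nM, doubling to 3 µM, without and then with constant ligand, over designs transcribed by stalled E. coli RNA polymerase on Illumina sequencing-chip clusters, in 100 mM Tris-HCl pH 7.5, 80 mM KCl, 4 mM MgCl2, BSA, DTT, yeast tRNA and Tween-20. The apparent Kd is the median of filtered per-cluster binding-curve fits.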

Where [1] appears, read: designed as: OFF switch for flavin mononucleotide, no ligand.
[2] abbreviates: ligand present: flavin mononucleotide, designed as: OFF switch for flavin mononucleotide.
Where [3] appears, read: designed as: ON switch for flavin mononucleotide, no ligand.
[4] abbreviates: ligand present: flavin mononucleotide, designed as: ON switch for flavin mononucleotide.

“GAAAAGUCAGGAUAUGCAGAUAAAAAAACGAAAAAAAAUCUGCAGAAGGGACAUGAGGAUCACCCAUGUAAAAG”: the “apparent Kd” value under setting [1] was 0.0353 µM and the “apparent Kd” value under setting [2] was 0.0746 µM.
Consider “GGUGCAUAUGAGAAGGCGAUCAUGAAACAUGAUCGAGGAUAUCAUGUAAACAUGAGGAUCACCCAUGUAUGGGAAUAAUGCACC”, for which the “apparent Kd” value came out at 0.112 µM under setting [3] and 0.0104 µM under setting [4].
As for “UCGUUCCGUGUAGGAUAUUGGCCUUCUCUGGGCCGAGAAGGACAUGAGGAUCACCCAUGUAUGUUAUUAUCGCGCGUGGCGCAU”, the “apparent Kd” value runs as follows: under setting [1], 0.0269 µM; under setting [2], 0.0849 µM.
For “GUCUUCCUAGGAUAUACAUGAGGAUCACCCAUGUACAGUUUCGUCUAAGGAUACUCGCGUAGAAGGAGGUGGAU” the same measures were 0.0219 µM and 0.0427 µM.
For “UUUGUAUAGGUAGGAUAUACUUUCAAUUUUUUUUUCCUUACAUGAGGAUCACCCAUGUUUACAUUGUAGAAGGACCUCAUUGUU”, in that order: 0.25 µM and 0.326 µM.
For “AACAAACAUGAGGAUCACCCAUGUAAGGAUAUACGAAACAAACAAACAAACAAACAAAGUAGAAGGUACAGGAA” the same measures were 0.0194 µM and 0.0183 µM.
Turning to “UGCAUCUGAGGAUAUCACAUGUGGAACAUGAGGAUCACCCAUGUGAUCCACAUGCCGUUGUGAGAAGGCAGUAAAA”, the “apparent Kd” value by setting is: under setting [1], 0.314 µM; under setting [2], 0.193 µM.
For the sequence “CGCUAGGAUGGGUCUAAUGGACCACAGGAUAUGCUUGUACAUGAGGAUCACCCAUGUAAUAUUGUGCAGAAGGGUGGAUUCGCG”, the “apparent Kd” value is, setting by setting: under setting [3], 0.076 µM; under setting [4], 0.0109 µM.
Turning to “AUGUUUAAUGCAGGAUAUGAUUAACAUGAGGAUCACCCAUGUGGUGUUGUGAGUAAGGAGAGUGAUCAGAAGGGCAUUUUUUUU”, the “apparent Kd” value amounted to 0.592 µM under setting [3] and 0.54 µM under setting [4].
Turning to “GGUUGUCAUCGUCAUCCUUUCGGUACAUGAGGAUCACCCAUGUAGGAUAUGCUGCUCUCGGUGUGGCAGAAGGGCGUGUGUGUU”, the “apparent Kd” value reads like this: under setting [1], 0.0244 µM; under setting [2], 0.0395 µM.
With “ACUGACAUGAGGAUCACCCAUGUCUUGAAUAGGUCAAAUUCACAGGAUAUGCGCUUUGACAGGGCGCAGAAGGGUGAUGCAAUG”, the “apparent Kd” value reads like this: under setting [3], 0.0702 µM; under setting [4], 0.0118 µM.
With “AACAGUACAGGAUAUACAUGAGGAUCACCCAUGUGAGAAUUAAGUGGCGUACCACAAAGUAGAAGGGUACUGGA”, the “apparent Kd” value was determined as 0.0369 µM under setting [1] and 0.133 µM under setting [2].
As for “AGAUAACACCAGAAGGACAUGAGGAUCACCCAUGUAGGAUAUGGGCAUCACUCGAGAAAGAUACGACCAAAAGGACACGCGAUC”, the “apparent Kd” value by setting is: under setting [3], 0.085 µM; under setting [4], 0.0103 µM.
For “AUUAUUUACAUAGGAUAUUGUUACAUGAGGAUCACCCAUGUUUUCAUGGUAUUAAUAUAUUAUUUCAAGAAGGAUGUAGUUACA” the same measures were 0.0374 µM and 0.0209 µM.
Turning to “GCGAUGUUAGGAUAUUGCAUGUAGUGGGUUCCCAGCUGCGUUAAGAAGGGACAUGAGGAUCACCCAUGUGAUGA”, the “apparent Kd” value by setting is: under setting [1], 0.497 µM; under setting [2], 0.384 µM.
As for “UUUUUCUGUGUGAGGAUAUACUUUGUUUGGUCGUUGUAGAAGGCACAUGAGGAUCACCCAUGUAGUUUGUUGUG”, the “apparent Kd” value was determined as 0.0239 µM under setting [1] and 0.0331 µM under setting [2].
As for “UUUUAACAUGAGGAUCACCCAUGUGAGGAUAUCGAAAUUUAUAUUUAUAUUAAUAUAACGAGAAGGCACAUUUU”, the “apparent Kd” value by setting is: under setting [1], 0.0555 µM; under setting [2], 0.0832 µM.
Take “UGAUCUUACAUGAGGAUCACCCAUGUAGGCCAGUAACUAACCAGAAGGCACGUAGAGUACAACAGUGAGGAUAUGGAUGACAUA”: the “apparent Kd” value under setting [3] turned out to be 0.00929 µM and the “apparent Kd” value under setting [4] was 0.00595 µM.
Regarding “UGGUACAUGGGAGGAUAUGGGUUGAUAACAUGAGGAUCACCCAUGUUAAAUAUGCCUCUUGGCAACUAGAAGGCCCAUGUACCU”, the “apparent Kd” value under setting [3] came to 0.512 µM and the “apparent Kd” value under setting [4] was 0.0418 µM.
For the sequence “GUCAGCUCGUGAGGAUAUACAACACUGUUUCGGCAGUGUAUUAAGAUCACAUGAGGAUCACCCAUGUAGAAGGCACGAGCUGAU”, the “apparent Kd” value is, setting by setting: under setting [1], 0.0137 µM; under setting [2], 0.262 µM.
Take “AUCGGAUUGUAGAAGGGUGACAUGAGGAUCACCCAUGUUCAAAUGCGUUUUUCGGUAAUUGUUCCACAGGAUAUACUGUCCGAG”: the “apparent Kd” value amounted to 0.675 µM under setting [3] and 0.139 µM under setting [4].
With “AAAACUUCAGAGAAGGACCCAUUGGCGUAAUGGGUAGGAUAUCUGACUUGAGGUGUCCUGACAUGAGGAUCACCCAUGUAUAAA”, the “apparent Kd” value reads like this: under setting [1], 0.381 µM; under setting [2], 0.046 µM.
On to “AAACACAAACAUGAGGAUCACCCAUGUGGCGAAAGCCUUGGGAGAAGGGCGAUUGCAAAGCAAUCGCAGGAUAUUCGUAUUGUG”, for which the “apparent Kd” value came to 0.37 µM under setting [3] and 0.0269 µM under setting [4].
Consider “AGCUACGUUUCGUAGCAGUGUCAUCGAGAAGGCCUUAAAACAUGAGGAUCACCCAUGUAUGCAUGGGAGGAUAUCGAUGAUACA”, for which the “apparent Kd” value was determined as 0.0317 µM under setting [3] and 0.00698 µM under setting [4].
For “CGGCCGGGUCGAGGAUAUAAGUCUAGGACAUGAGGAUCACCCAUGUAUGUCUUAGAAGGCGACCCGGCCAGCCUGUUACAGGCA”, in that order: 0.0317 µM and 0.00721 µM.
For “GCUGUGGCAUGAGGAUAUGCUCAGCUUUGCUGAGCAGAAGGCAUGUCAAUAGACAUGAGGAUCACCCAUGUAGUUAACACAGCA” the same measures were 0.462 µM and 0.0329 µM.
On to “UAGAAUCGAGGAUAUACAUGAGGAUCACCCAUGUGUGGCCAUACUGUGUGGUCGUCAGGUAGAAGGCGAUUAUA”, for which the “apparent Kd” value runs as follows: under setting [1], 0.0723 µM; under setting [2], 0.0226 µM.
For “GUCAGCUCGUGAGGAUAUACAACCCUGCUUCGGCAGUGUAUUAAGAUCACAUGAGGAUCACCCAUGUAGAAGGCACGAGCUGAU” the same measures were 0.0103 µM and 0.146 µM.
With “AGCUAGUACCGAGGAUAUACAUACAUGAGGAUCACCCAUGUAUACAUGAAUAAAUGAGACUACAUGUAGAAGGCGGUACUAGCA”, the “apparent Kd” value is, setting by setting: under setting [3], 0.0711 µM; under setting [4], 0.02 µM.
For “GUGGUCAGACAUGAGGAUCACCCAUGUGGAAUAAAUAAGGAGAAGGAUAUCGAAUAUAGGAUAUACGAGAAGGUCUGGUUGGUG” the same measures were 0.0773 µM and 0.0831 µM.
Consider “UAGUCGGUAGAUAAUAAUGAUUACAUGAGGAUCACCCAUGUAUAGGAUAUCGUCAGGAAUACUGACGAGAAGGAUACAUCCGAC”, for which the “apparent Kd” value by setting is: under setting [1], 0.018 µM; under setting [2], 0.0265 µM.
In the case of “GCGAUUUUGUAGAAGGUACGUUAUAAGACAAUGUAAGGAUAUACUGACAUGAGGAUCACCCAUGUAUAAUUAGUUUACAGUCGC”, the “apparent Kd” value reads like this: under setting [3], 0.00774 µM; under setting [4], 0.00591 µM.
Take “CCCACGAGCGUAGGAUAUACAUGAGGAUCACCCAUGUAGGCACAAUGUCCCAGCUAGUGACCAGUGUAGAAGGACGUGUCUGGG”: the “apparent Kd” value was 0.0508 µM under setting [1] and 0.107 µM under setting [2].
For “CUCUUGUCAGGAUAUCUUACAUAACAAUCGUAGUUACCAUUGGAGAAGGGACAUGAGGAUCACCCAUGUUAGCC” the same measures were 0.0238 µM and 0.0465 µM.
For the sequence “GGAGCGAGCACAGGAUAUAGGCUAAAGGCUAGUCUAGAAGGGUGGGAUCAGACAUGAGGAUCACCCAUGUGUGUUUUUGCUCCA”, the “apparent Kd” value is 0.0863 µM under setting [3] and 0.686 µM under setting [4].
For the sequence “CAAUUACAUGAGGAUCACCCAUGUCAGGAUAUGCGAAUUACCAGAUGAAACUUAAUAAGCAGAAGGGACUACAA”, the “apparent Kd” value reads like this: under setting [1], 0.0363 µM; under setting [2], 0.0496 µM.
For “GGAUCGAAAGUGAGGAUAUGCUGGUCCUUGGAUCAGCAGAAGGCACAUGAGGAUCACCCAUGUUUCCACGGUCC” the same measures were 0.0195 µM and 0.091 µM.
For “GGAAAACAUGAGGAUCACCCAUGUGAGGAUAUCGAUGUCCAACCCAAAGUGCGGGACUCGAGAAGGCACUUGGA” the same measures were 0.0457 µM and 0.0315 µM.
As to “AAAAAACAUGAGGAUCACCCAUGUAAAAAAAUCACAGGAUAUAAGGUCGCGAAAGCGACCUUAGAAGGGUGAUCAA”, the “apparent Kd” value by setting is: under setting [3], 0.443 µM; under setting [4], 0.105 µM.
For the sequence “UUUGUCUGUGUGAGGAUAUACUUUGUUUGGUCGUUGUAGAAGGCACAUGAGGAUCACCCAUGUAUUUUGUUGUG”, the “apparent Kd” value was 0.0287 µM under setting [1] and 0.0317 µM under setting [2].
Turning to “UUGUUGUGUGGAGGAUAUGCACUAACUGUUAGCGCAGAAGGCCACAUGAGGAUCACCCAUGUCCGGGUUACUGCCUAAGGAGUG”, the “apparent Kd” value came out at 0.0719 µM under setting [1] and 0.23 µM under setting [2].
With “CGAGACCUCACAGGAUAUGCUGGACUUUGUCCAGCAGAAGGGUGAAAACAUGAGGAUCACCCAUGUAUGGUCUCCAAAUUUAAC”, the “apparent Kd” value by setting is: under setting [3], 0.175 µM; under setting [4], 0.0129 µM.
Take “UUGAUUAUACAAGGAUAUCUAUUGUAAUUGAGACUUACAUGAGGAUCACCCAUGUUAAUAUUUUUAGAGAAGGUGUAUUUUCAG”: the “apparent Kd” value is 0.0323 µM under setting [3] and 0.0229 µM under setting [4].
In the case of “AUUAGGUAAGGAUAUACAUGAGGAUCACCCAUGUAGGUUAACGCAACCGGGUCCGGCUGUAGAAGGUGCAACGU”, the “apparent Kd” value was determined as 0.0325 µM under setting [1] and 0.0326 µM under setting [2].
For “GCGCGGAACCUAGGAUAUCCGGCAUGGACAGGUGGUAAGUCUCCCACAUGAGGAUCACCCAUGUAGGAGAAGGAGGAUCACGGG” the same measures were 0.00651 µM and 0.0067 µM.
For “GUCAGGUCGUGAGGAUAUACAACACUGCUUCGGCAGUGUAUUAAGAUCACAUGAGGAUCACCCAUGUAGAAGGCACGAGCUGAU”, in that order: 0.0141 µM and 0.21 µM.
For “GUGCCUUGGGAGAAGGCCGUAUGCAAAGCAUACGGAGGAUAUUCAUACCGGAAACGGACAUGAGGAUCACCCAUGUGGCACAAA”, the “apparent Kd” value reads like this: under setting [3], 1.36 µM; under setting [4], 0.0461 µM.
For “UAAACAUGAGGAUCACCCAUGUUAUGAUCGGUUGAUGAAUGUGAGGAUAUACUUAAUUUUAUGGAGUAGAAGGCACUGGGUUCU”, in that order: 0.0291 µM and 0.03 µM.

By apparent Kd is commonly meant a dissociation constant that holds for the conditions of the assay.
